Source: ChEMBL document CHEMBL1135629, “The effect of exchanging various substituents at the 2-position of 2-methoxyestradiol on cytotoxicity in human cancer cell cultures and inhibition of tubulin polymerization” (J Med Chem, 2002)

Legend:
Homo sapiens [1] = species: Homo sapiens; experiment: Cytotoxicity against the cancer cell lines renal SN12C; format: functional
Procedure, shortened: (§1)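 Human tumor cell line panel (about 55 lines) exposed to compound across 10^-4 to 10^-8 M. GI50 is the concentration giving 50% growth inhibition; values outside the range are set to the range limits.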

Homo sapiens [2] = species: Homo sapiens; experiment: Cytotoxicity against the cancer cell lines lung HOP-62; format: functional; procedure, shortened: as §1
Homo sapiens [3] = species: Homo sapiens; experiment: Cytotoxicity against the cancer cell lines melanoma UACC-62; format: functional; procedure, shortened: as §1
Homo sapiens [4] = species: Homo sapiens; experiment: Cytotoxicity against the cancer cell lines CNS SF-539; format: functional; procedure, shortened: as §1
Homo sapiens [5] = species: Homo sapiens; experiment: Cytotoxicity against the cancer cell lines prostate DU-145; format: functional; procedure, shortened: as §1
Homo sapiens [6] = species: Homo sapiens; experiment: Cytotoxicity against the cancer cell lines colon HCT116; format: functional; procedure, shortened: as §1
Tubulin = Tubulin (Bos taurus, UniProt Q6B856+Q862L2+Q862F3); experiment: Inhibition of tubulin polymerization measured at 12 uM tubulin concentration.; format: protein assay
Procedure, shortened: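 Bovine brain tubulin, electrophoretically homogeneous, at 1.2 mg/mL (12 μM), preincubated at 26 °C with varying compound concentrations (up to 40 μM), then chilled on ice before GTP was added. Polymerization at 26 °C followed by turbidity at 350 nm, with extent read at 20 min. IC50 determined graphically from at least two independent assays.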

Homo sapiens [7] = species: Homo sapiens; experiment: Cytotoxicity against the cancer cell lines ovarian OVCAR-3; format: functional; procedure, shortened: as §1
Homo sapiens [8] = species: Homo sapiens; experiment: Cytotoxicity against the cancer cell lines breast MDA-MB-435; format: functional; procedure, shortened: as §1

SMILES | IC50 (Tubulin) | GI50 (Homo sapiens [1]) | GI50 (Homo sapiens [2]) | GI50 (Homo sapiens [3]) | GI50 (Homo sapiens [4]) | GI50 (Homo sapiens [5]) | GI50 (Homo sapiens [6]) | GI50 (Homo sapiens [7]) | GI50 (Homo sapiens [8])
C[C@]12CC[C@@H]3c4cc(C#N)c(O)cc4CC[C@H]3[C@@H]1CC[C@@H]2O | > 40 µM | 48 µM | 56 µM | 6.1 µM | > 100 µM | 34 µM | > 100 µM | > 100 µM | > 100 µM
C[C@]12CC[C@@H]3c4cc(OCCO)c(O)cc4CC[C@H]3[C@@H]1CC[C@@H]2O | 9.6 µM | 19 µM | 18 µM | 13 µM | 11 µM | 16 µM | 15 µM | 8.7 µM | 16 µM
C[C@]12CC[C@@H]3c4cc(C#Cc5ccccc5)c(O)cc4CC[C@H]3[C@@H]1CC[C@@H]2O | > 40 µM | 11 µM | 14 µM | 12 µM | 16 µM | 16 µM | 14 µM | 14 µM | 16 µM
CN(C)CC/N=C/c1cc2c(cc1O)CC[C@@H]1[C@@H]2CC[C@]2(C)[C@@H](O)CC[C@@H]12 | > 40 µM | 22 µM | 19 µM | 17 µM | 22 µM | 22 µM | 15 µM | 21 µM | 19 µM
COc1cc2c(cc1O)CC[C@@H]1[C@@H]2CC[C@]2(C)[C@@H](O)CC[C@@H]12 [2-METHOXYESTRADIOL] | 4.7 µM | 0.95 µM | 0.7 µM | 0.36 µM | 0.32 µM | 1.8 µM | 0.47 µM | 0.21 µM | 0.08 µM

Now from value to molecule, other results behind:

IC50 (Tubulin) | SMILES | GI50 (Homo sapiens [1]) | GI50 (Homo sapiens [2]) | GI50 (Homo sapiens [3]) | GI50 (Homo sapiens [4]) | GI50 (Homo sapiens [5]) | GI50 (Homo sapiens [6]) | GI50 (Homo sapiens [7]) | GI50 (Homo sapiens [8])
4.9 µM | CC#Cc1cc2c(cc1O)CC[C@@H]1[C@@H]2CC[C@]2(C)[C@@H](O)CC[C@@H]12 | 6.9 µM | 1.7 µM | 0.5 µM | 0.95 µM | 3.6 µM | 0.48 µM | 0.34 µM | 0.13 µM
13 µM | C#Cc1cc2c(cc1O)CC[C@@H]1[C@@H]2CC[C@]2(C)[C@@H](O)CC[C@@H]12 | 6.4 µM | 6.2 µM | 4.8 µM | 2.3 µM | 10 µM | 3.9 µM | 3.8 µM | 2.2 µM
6.3 µM | C[C@]12CC[C@@H]3c4cc(/C=C/CO)c(O)cc4CC[C@H]3[C@@H]1CC[C@@H]2O | 6.2 µM | 5.5 µM | 0.47 µM | 0.25 µM | 0.9 µM | 0.47 µM | 5.3 µM | 0.052 µM
> 40 µM | COc1cc(/C=C/c2cc3c(cc2O)CC[C@@H]2[C@@H]3CC[C@]3(C)[C@@H](O)CC[C@@H]23)cc(OC)c1OC | 2.4 µM | 3.6 µM | 2.7 µM | 2 µM | 2.8 µM | 3.2 µM | 3.2 µM | 4.4 µM
> 40 µM | C[C@]12CC[C@@H]3c4cc(/C=N/CCO)c(O)cc4CC[C@H]3[C@@H]1CC[C@@H]2O | 18 µM | 23 µM | 16 µM | 13 µM | 20 µM | 11 µM | 19 µM | 17 µM
